Measured values published in ChEMBL document CHEMBL4808178 (J Med Chem, 2021).
Activity calls are given as the source filed them. The rule behind the calls is not given here.

Columns and labels:
HCT-116 [1] = assay: Induction of apoptosis in human HCT116 cells assessed as increase in Bax protein expression at 20 uM incubated for 24 hrs by Western blot analysis; type: functional, cell-based
Method in brief: (§1)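 HCT-116 cells at 2 × 10⁵ cells/mL in DMEM/10% FBS, grown 12 h at 37 °C, then treated 24 h (vehicle DMSO). Lysates quantified by BCA, run on 10% SDS-PAGE, PVDF transfer, blocked in 5% milk/TBST, primary antibodies 4 °C overnight, HRP secondary 2 h, chemiluminescent detection; normalized to β-actin, n = 3.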

HCT-116 [2] = assay: Inhibition of cell stemness in human HCT116 cells assessed as reduction in OCT4 mRNA transcription levels at 20 uM after 24 hrs by RT-qPCR analysis; type: functional, cell-based
Method in brief: (§2)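 Sorted ALDH⁺ HCT-116 cells treated 24 h; TRIZOL RNA, one-step RT-qPCR (RT 10 min 55 °C; 95 °C 1 min; 39 cycles 95 °C 10 s/60 °C 30 s) with melting-curve check; β-actin reference; fold change by 2^−ΔΔCt; t test, mean ± SD, n = 3.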

HT-29 = assay: Cytotoxicity against human HT-29 cells assessed as reduction in cell viability incubated for 72 hrs by MTT assay; type: functional, cell-based; conditions: HT-29, 72 h
HCT-116 [3] = assay: Cytotoxicity against human HCT-116 cells assessed as reduction in cell viability incubated for 72 hrs by MTT assay; type: functional, cell-based; conditions: HCT-116, 72 h
Method in brief: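 About 5 × 10³ cells/well, seeded overnight at 37 °C, 5% CO₂, in DMEM or RPMI-1640 with 10% FBS and antibiotics. DMSO-dissolved compounds diluted in medium, exposure 72 h.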

[4] = biological target: T1, Aldehyde dehydrogenase 1A1 (Homo sapiens) (UniProt P00352); assay: (§3) Inhibition of human ALDH1A1 incubated for 2 hrs
T1 sequence (whole entry): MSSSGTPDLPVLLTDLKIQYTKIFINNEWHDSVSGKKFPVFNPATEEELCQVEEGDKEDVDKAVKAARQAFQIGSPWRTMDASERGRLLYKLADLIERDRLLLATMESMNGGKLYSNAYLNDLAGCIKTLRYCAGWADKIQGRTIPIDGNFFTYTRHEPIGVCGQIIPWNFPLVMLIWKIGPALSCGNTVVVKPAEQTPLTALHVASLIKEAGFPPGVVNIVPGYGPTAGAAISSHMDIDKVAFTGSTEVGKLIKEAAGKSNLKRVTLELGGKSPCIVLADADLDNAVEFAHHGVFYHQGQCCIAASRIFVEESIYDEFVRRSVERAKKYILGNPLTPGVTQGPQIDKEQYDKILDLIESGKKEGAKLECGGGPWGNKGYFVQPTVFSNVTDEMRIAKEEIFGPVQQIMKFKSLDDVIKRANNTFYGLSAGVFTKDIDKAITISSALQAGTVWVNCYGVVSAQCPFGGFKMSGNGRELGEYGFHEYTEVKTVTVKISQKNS

[5] = biological target: T2, Aldehyde dehydrogenase 1A1 (Homo sapiens, UniProt P00352); assay: as §3
T2 sequence (P00352 whole entry): T1 sequence (whole entry)

[6] = Volume of distribution in Sprague-Dawley rat at 25 mg/kg, po measured up to 48 hrs by LC-MS/MS analysis; type: ADME, organism-based; conditions: in vivo
Method in brief: (§4)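 Overnight-fasted male SD rats (250−270 g, n = 3/group), single oral 25 mg/kg in 5% CMC-Na (reference sodium salt in phosphate buffer); plasma at 0.25–48 h (12 timepoints), stored −40 °C; LC−MS/MS with internal-standard calibration 3–3000 ng/mL; parameters fitted by model.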

HCT-116 [7] = assay: Induction of apoptosis in human HCT116 cells assessed as necrotic cells at 5 uM after 24 hrs by annexin V-FITC/propidium iodide staining based flow cytometry (reference value: 5.6%); type: functional
HCT-116 [8] = assay: Induction of apoptosis in human HCT116 cells assessed as necrotic cells at 10 uM after 24 hrs by annexin V-FITC/propidium iodide staining based flow cytometry (reference value: 5.6%); type: functional
HCT-116 [9] = assay: Induction of apoptosis in human HCT116 cells assessed as increase in Cyt c protein expression at 20 uM incubated for 24 hrs by Western blot analysis; type: functional, cell-based; method in brief: as §1
[10] = MRT(0 to t) in Sprague-Dawley rat at 25 mg/kg, po measured up to 48 hrs by LC-MS/MS analysis; type: ADME, organism-based; conditions: in vivo; method in brief: as §4
HCT-116 [11] = assay: Effect on Wnt/beta-Catenin signaling in human HCT116 cells assessed as reduction in cyclin-D1 mRNA level at 20 uM after 24 hrs by RT-qPCR analysis; type: functional, cell-based
Method in brief: (§5)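 HCT-116 cells treated 24 h; total RNA by TRIZOL, one-step RT-qPCR: 55 °C 10 min, 95 °C 1 min, then 39 cycles of 95 °C 10 s and 60 °C 30 s, with melting-curve and no-template controls. β-Actin as internal standard; relative expression by 2^−ΔΔCt, mean ± SD (n = 3).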

HCT-116 [12] = assay: Effect on Wnt/beta-Catenin signaling in human HCT116 cells assessed as reduction in MMP7 mRNA level at 20 uM after 24 hrs by RT-qPCR analysis; type: functional, cell-based; method in brief: as §5
HCT-116 [13] = assay: Induction of cell cycle arrest in human HCT116 cells assessed as accumulation at G0/G1 phase at 20 uM after 24 hrs by propidium iodide-staining based flow cytometry (reference value: 48.89%); type: functional
[14] = biological target: T1, Aldehyde dehydrogenase 1A1 (Homo sapiens); assay: Inhibition of ALDH1A1 in human HCT116 cells assessed as reduction in mRNA transcriptional level at 20 uM after 24 hrs by RT-qPCR analysis; type: cell-based; conditions: HCT-116; method in brief: as §5
HCT-116 [15] = assay: Induction of apoptosis in human HCT116 cells assessed as late apoptotic cells at 10 uM after 24 hrs by annexin V-FITC/propidium iodide staining based flow cytometry (reference value: 5.1%); type: functional
HCT-116 [16] = assay: Inhibition of cell stemness in human HCT116 cells assessed as reduction in Nanog mRNA transcription levels at 20 uM after 24 hrs by RT-qPCR analysis; type: functional, cell-based; method in brief: as §2
HCT-116 [17] = assay: Induction of apoptosis in human HCT116 cells assessed as down regulation of total PARP at 20 uM incubated for 24 hrs by Western blot analysis; type: functional, cell-based; method in brief: as §1
HCT-116 [18] = assay: Induction of apoptosis in human HCT116 cells assessed as upregulation of cleaved caspase 9 level at 20 uM incubated for 24 hrs by Western blot analysis; type: functional, cell-based; method in brief: as §1
[19] = Toxicity in BALB/c mouse xenografted with human HCT116 cells assessed as effect on heart tissue at 60 to 90 mg/kg, po administered twice daily for 4 weeks and measured every 3 days by HE staining based assay; type: organism-based, HCT-116; conditions: in vivo, 672 h, dose 60-90 mg/kg
Method in brief: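 Male 5-week BALB/c nude mice (16−18 g), 0.2 mL of 5 × 10⁷ cells/mL HCT-116 injected into right armpit; at ~100 mm³ randomized, 5/group; intragastric 60 or 90 mg/kg twice daily for 4 weeks; tumor volume and body weight every 3 days; after sacrifice heart, liver, spleen, lung, kidney HE-stained.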

[20] = biological target: Serine/threonine-protein kinase PLK1 (Homo sapiens) (UniProt P53350); assay: Inhibition of PLK1 (unknown origin) assessed as residual activity at 1 uM relative to control
Method in brief: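 Commercial profiling service against a 208-kinase panel; single concentration 1 μmol/L; residual kinase activity expressed relative to control.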

Serine/threonine-protein kinase PLK1 (Homo sapiens), sequence (P53350 whole entry): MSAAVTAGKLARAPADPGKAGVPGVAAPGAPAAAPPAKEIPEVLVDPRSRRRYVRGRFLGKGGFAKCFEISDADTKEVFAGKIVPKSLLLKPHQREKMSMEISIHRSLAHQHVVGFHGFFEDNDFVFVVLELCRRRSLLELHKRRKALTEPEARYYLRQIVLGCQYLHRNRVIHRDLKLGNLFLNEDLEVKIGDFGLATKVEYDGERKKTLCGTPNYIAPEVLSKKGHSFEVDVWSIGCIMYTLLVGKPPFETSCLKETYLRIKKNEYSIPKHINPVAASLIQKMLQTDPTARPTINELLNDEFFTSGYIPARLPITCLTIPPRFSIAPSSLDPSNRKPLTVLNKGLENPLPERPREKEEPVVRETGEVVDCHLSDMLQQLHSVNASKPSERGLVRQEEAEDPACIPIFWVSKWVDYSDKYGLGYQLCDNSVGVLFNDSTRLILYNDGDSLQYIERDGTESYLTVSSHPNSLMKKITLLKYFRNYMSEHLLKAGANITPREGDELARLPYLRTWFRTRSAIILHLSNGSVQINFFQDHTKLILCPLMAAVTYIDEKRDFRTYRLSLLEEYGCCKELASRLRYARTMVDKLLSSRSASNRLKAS

## O=C(NCCO)c1ccc2c(c1)nc(Nc1cccc(Cl)c1)c1ccncc12
HCT-116 [1]
  Activity: Active
HCT-116 [2]
  inhibition: Active
HT-29
  IC50: 5.18 µM
HCT-116 [3]
  IC50: 3.07 µM
[4]
  inhibition: Dose-Dependent Effect
[5]
  IC50: 0.1 µM
[6]
  Vd: 2.77 L/kg
HCT-116 [7]
  Activity: 7%
HCT-116 [8]
  Activity: 7.6%
HCT-116 [9]
  Activity: Active
[10]
  MRT last at 48 h: 6.21 h
HCT-116 [11]
  Activity: Active
HCT-116 [12]
  Activity: Active
HCT-116 [13]
  Activity: 72.92%
[14]
  inhibition: Active
HCT-116 [15]
  Activity: 23.4%
HCT-116 [16]
  inhibition: Active
HCT-116 [17]
  Activity: Active
HCT-116 [18]
  Activity: Active
[19]
  Activity: Non-Toxic
[20]
  Activity: 40.5%
